From PubChem BioAssay come the findings set out here.

Active and inactive are the calls of the source. Unless noted, no stated cut-off is given here; in the data, active means inhibition above about 30%; inactive means the rest.

Assay [1] is described as follows: reduced viability of SK-BR-3 breast cancer cells – cell-based, 24 h, human, pilot screen (AID 572;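 active means viability at or below 10% of carrier control in both of two separate runs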;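 further: compound exposure lasted between 18 and 24 h rather than exactly 24 h; 100% = carrier-treated control wells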). Particulars: SK-BR-3 viability, CellTiter-Glo luminescence, at 10 µM, stronger effect = lower value. (ATP-based viability assays read luminescence as a measure of living cells.)
Assay [2] can be described thus: HUVEC growth inhibition – cell-based, human, primary screen (AID 575;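 active means viability at or below 30% in both replicate assays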;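 further: 100% = median of untreated cell wells with 0.1% DMSO on each plate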). As to conditions: HUVEC proliferation, CellTiter-Glo luminescence, 72 h; at 10 µM; stronger effect = lower value. An outline of the steps:
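Test system: HUVEC primary cells. Quantity: 1250 endothelial cells in each well. Dosing: single-point 10 µM, DMSO 0.1% final. Incubation: 72 h treatment at 37 °C. Measured by: CTG luminescence. Control set: DMSO cell controls and MePR drug controls. Plate: collagen-coated 384-well format.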

Assay [3] can be described thus: H69AR cell proliferation blockers – human, duplicate replicates, primary screen (AID 580;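 active means viability at or under a set limit in both replicates, limit being median viability minus 3 SD, cut at about 48% in these data, passing the limit was not always enough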;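 further: 100% = mean luminescence of untreated wells and 0% = no signal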). Particulars: H69AR lung tumor cells viability, ATP luminescence, 72 h; at 10 µM; stronger effect = lower value.
Assay [4] in a line: MRP1 drug-resistance reversers in H69AR cells – cell-based, doxorubicin co-treatment, pilot screen (AID 601;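 active means viability loss from added drug above about 55%, and viability with drug at most 40%, in both replicates, limit read from the data, passing the limit was not always enough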). Particulars: CellTiter-Glo, 72 h, at 10 µM; for differential viability (reversal): stronger effect = higher value.
Assay [5] is described as follows: yeast transport mutant growth inhibition pilot in 384-well plates, post-Golgi transport modulator project (AID 636; in the data active means inhibition above about 31%). As to conditions: absorbance 615 nm, about 18 h, stronger effect = higher value.
The nature of assay [6]: growth suppression of yeast trafficking mutant, preliminary HTS, modulators of trafficking downstream of Golgi apparatus project, 1536-format plate, OD 615 nm (AID 637). As to conditions: yeast transport mutant growth, absorbance 615 nm, 18 h; stronger effect = higher value.
The mark [7] stands for this setting: H69AR cells + 2 uM doxorubicin, measured here: viability with 2 uM doxorubicin, stronger effect = lower value.
The mark [8] stands for this setting: H69AR cells, compound alone cytotoxicity.

Take `CCc1nc2sc3ccccc3c(=O)c2c(=O)n1Cc1ccco1`: the viability in assay [1] was 73% (inactive); in assay [2], 82.6% (inactive); in assay [3], 77% (inactive); in assay [4] (setting [7]), 74.5%; in assay [4] (setting [8]), 77%. In assay [4] (H69AR cells + 2 uM doxorubicin), the differential viability (reversal) is 2.49% (inactive). Also, the figures for the inhibition in assay [5] and in assay [6] were -3.77% (inactive) and 0.98% (inactive), respectively.

As to `CCOc1cc(C2Nc3ccccc3C(=O)N2c2ccccc2OC)ccc1O` (stereo not drawn), the viability is 98% (inactive) in assay [1]; 105% (inactive) in assay [2]; 95% (inactive) in assay [3]; 94.9% in assay [4] (setting [7]); 95% in assay [4] (setting [8]). For the same compound, the differential viability (reversal) in assay [4] (H69AR cells + 2 uM doxorubicin) was 0.125% (inactive). Moreover, the inhibition is -4.59% (inactive) in assay [5] and 28.4% (inactive) in assay [6].

`NS(=O)(=O)c1ccc(C(=O)O)cc1`: the viability in assay [1] was 92% (inactive); in assay [2] it was 93.4% (inactive); in assay [3], 99% (inactive); in assay [4] (setting [7]), 87.5%; in assay [4] (setting [8]) it was 99%. Besides, the differential viability (reversal) in assay [4] (H69AR cells + 2 uM doxorubicin) was 11.6% (inactive). The values for the inhibition in assay [5] and in assay [6] were 5.45% (inactive) and -5.33% (inactive), respectively.

In the case of `NS(=O)(=O)c1cc2c(cc1Cl)NC=NS2(=O)=O`, the viability in assay [1] is 104% (inactive); in assay [2] it was 93.9% (inactive); in assay [3], 100% (inactive); in assay [4] (setting [7]), 95.9%; in assay [4] (setting [8]), 100%. The differential viability (reversal) in assay [4] (H69AR cells + 2 uM doxorubicin) is 4.17% (inactive). Moreover, the values for the inhibition in assay [5] and in assay [6] were 0.13% (inactive) and 1% (inactive), respectively.

Consider `CCN1CCc2c(C#N)c(N3CCCCC3)nc(NCc3ccccc3)c2C1`, for which the viability in assay [1] was 103% (inactive); in assay [2] it was 2.17% (active); in assay [3] it was 16.3% (active); in assay [4] (setting [7]) it was 26.4%; in assay [4] (setting [8]), 16.3%. Also, in assay [4] (H69AR cells + 2 uM doxorubicin), the differential viability (reversal) was -10.1% (inactive). Moreover, the figures for the inhibition in assay [5] and in assay [6] were -4.4% (inactive) and 16.6% (inactive), respectively.

As for `Cn1c(=O)[nH]c(=O)c2c1ncn2CCN1CCOCC1`, the viability in assay [1] was 96% (inactive); in assay [2], 102% (inactive); in assay [3], 99.1% (inactive); in assay [4] (setting [7]) it was 93.8%; in assay [4] (setting [8]) it was 99.1%. The differential viability (reversal) in assay [4] (H69AR cells + 2 uM doxorubicin) was 5.28% (inactive). The inhibition is -2.6% (inactive) in assay [5] and -1.48% (inactive) in assay [6].

On to `COP(C)(=O)c1c(C)nn(-c2ccccc2)c1C` (stereo not drawn), for which the viability in assay [1] is 122% (inactive); in assay [2] it was 104% (inactive); in assay [3], 96.3% (inactive); in assay [4] (setting [7]), 94.5%; in assay [4] (setting [8]) it was 96.3%. For the same compound, the differential viability (reversal) in assay [4] (H69AR cells + 2 uM doxorubicin) was 1.8% (inactive). In addition, the inhibition in assay [5] is 0.39% (inactive); in assay [6], 1.15% (inactive).

As to `Cc1ccc(C(C(=O)NC2CCCCC2)N(C(=O)c2csnn2)C2CCCC2)o1` (stereo not drawn), the viability in assay [1] is 108% (inactive); in assay [2], 101% (inactive); in assay [3], 80.4% (inactive); in assay [4] (setting [7]) it was 79.4%; in assay [4] (setting [8]), 80.4%. Further, the differential viability (reversal) in assay [4] (H69AR cells + 2 uM doxorubicin) is 1.01% (inactive). Also, the inhibition is -0.65% (inactive) in assay [5] and -2.46% (inactive) in assay [6].

`C[C@@H]1C[C@H]2[C@@H]3C[C@H](F)C4=CC(=O)C=C[C@]4(C)[C@@]3(F)[C@@H](O)C[C@]2(C)[C@@]1(O)C(=O)COC(=O)C(C)(C)C`: the viability was 103% (inactive) in assay [1]; 76.9% (inactive) in assay [2]; 79.5% (inactive) in assay [3]; 87.3% in assay [4] (setting [7]); 79.5% in assay [4] (setting [8]). Besides, the differential viability (reversal) in assay [4] (H69AR cells + 2 uM doxorubicin) was -7.82% (inactive). Moreover, the values for the inhibition in assay [5] and in assay [6] were -3.38% (inactive) and -11.3% (inactive), respectively.

For `CC(C)(Oc1ccc(Cl)cc1)C(=O)NCc1ccncc1`, the viability in assay [1] was 111% (inactive); in assay [2], 105% (inactive); in assay [3], 94.2% (inactive); in assay [4] (setting [7]), 88.7%; in assay [4] (setting [8]), 94.2%. Besides, the differential viability (reversal) in assay [4] (H69AR cells + 2 uM doxorubicin) is 5.47% (inactive). The figures for the inhibition in assay [5] and in assay [6] were -6.89% (inactive) and -12.2% (inactive), respectively.

For the compound `Cc1cc2ccccc2c(=O)n1CC(=O)Nc1ccc2c(c1)OCO2`, the viability in assay [1] was 136% (inactive); in assay [2], 86.6% (inactive); in assay [3], 98.9% (inactive); in assay [4] (setting [7]), 93.7%; in assay [4] (setting [8]), 98.9%. The differential viability (reversal) in assay [4] (H69AR cells + 2 uM doxorubicin) was 5.25% (inactive). Also, the inhibition is -2.34% (inactive) in assay [5] and -7.05% (inactive) in assay [6].

For orientation: viability means a read-out of living cells in per cent, often relative to untreated cells. The term inhibition denotes the change of the read-out against control, counted positive when it falls.
